Series [1] concerns Raji. Briefly: Inhibition of 12-O-tetradecanoylphorbol-13-acetate induced EBV-early antigen activation in human Raji cells at 100 molar ratio relative to control. Type of series: cell-based. The conditions noted are these: human gammaherpesvirus 4. The procedure, abridged:
(§1)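 Raji cells in RPMI-1640 treated 48 h at 37 °C with n-butyric acid (4 mmol), TPA (32 pmol = 20 ng/mL) and test agent at 10, 100, 500 or 1000 mol ratio/TPA (0.32–32 nmol). EA-positive cells in smears detected by indirect immunofluorescence; induction expressed relative to TPA positive control (100%), n = 3, ±S.D.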

For series [2], the system named is Mus musculus. Briefly: Inhibition of DMBA-induced/TPA-promoted carcinogenesis in mouse assessed as number of mouse bearing papillomas at 85 nmol administered twice weekly after 1 week of initiation for 10 weeks. Type of series: functional. Also on record: scale not given: the % may be the effect or the level left. The essentials:
(§2)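 Female SPF ICR mice, 6 weeks old, 15 per group, backs shaved; single topical DMBA initiation (100 μg, 390 nmol) in 0.1 mL acetone. From 1 week after, promotion with TPA 1.7 nmol twice weekly, plus 85 nmol test agent. Papilloma incidence and number per mouse monitored weekly for 20 weeks.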

Series [3] concerns Raji. The series is described as follows: Inhibition of 12-O-tetradecanoylphorbol-13-acetate induced EBV-early antigen activation in human Raji cells at 10 molar ratio relative to control. Type of series: cell-based. Particulars: human gammaherpesvirus 4. The procedure, abridged: as §1
In series [4] the test system is Raji. The series is described as follows: Inhibition of 12-O-tetradecanoylphorbol-13-acetate induced EBV-early antigen activation in human Raji cells at 500 molar ratio relative to control. Type of series: cell-based. The conditions noted are these: human gammaherpesvirus 4. The essentials:
as §1

Series [5] is described as follows: Cytotoxicity against human Raji cells assessed as cell viability at 100 molar ratio after 48 hrs. Type of series: cell-based. The conditions noted are these: read-out: Activity. The procedure, abridged:
(§3)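 Raji cells (EBV genome-carrying, Burkitt's lymphoma-derived) grown in RPMI-1640 and incubated 48 h at 37 °C with 4 mmol n-butyric acid, 32 pmol TPA (20 ng/mL) and test agent at 10–1000 mol ratio/TPA (0.32–32 nmol). Viability given as percentage of Raji cells; n = 3, ±S.D.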

The nature of series [6]: Cytotoxicity against human Raji cells assessed as cell viability at 10 molar ratio after 48 hrs. Type of series: cell-based. Particulars: read-out: Activity. The procedure, abridged:
as §3

In series [7] the test system is Mus musculus. Briefly: Inhibition of DMBA-induced/TPA-promoted carcinogenesis in mouse assessed as number of mouse bearing papillomas at 85 nmol administered twice weekly after 1 week of initiation for 17 weeks. Type of series: functional. Set-up: scale not given: the % may be the effect or the level left. The procedure, abridged: as §2
Series [8] is described as follows: Cytotoxicity against human Raji cells assessed as cell viability at 500 molar ratio after 48 hrs. Type of series: cell-based. The conditions noted are these: read-out: Activity. The essentials: as §3
In series [9] the test system is Raji. The series is described as follows: Inhibition of 12-O-tetradecanoylphorbol-13-acetate induced EBV-early antigen activation in human Raji cells at 1000 molar ratio relative to control. Type of series: cell-based. Particulars: human gammaherpesvirus 4. The essentials:
as §1

The test system of series [10] is Mus musculus. Briefly: Inhibition of DMBA-induced/TPA-promoted carcinogenesis in mouse assessed as number of skin papillomas per mouse at 85 nmol administered twice weekly after 1 week of initiation for 20 weeks. Type of series: functional. The procedure, abridged: as §2
The subject of series [11] is Mus musculus. Briefly: Inhibition of DMBA-induced/TPA-promoted carcinogenesis in mouse assessed as number of skin papillomas per mouse at 85 nmol administered twice weekly after 1 week of initiation for 10 weeks. Type of series: functional. The procedure, abridged:
as §2

The subject of series [12] is Mus musculus. Briefly: Inhibition of DMBA-induced/TPA-promoted carcinogenesis in mouse assessed as number of mouse bearing papillomas at 85 nmol administered twice weekly after 1 week of initiation for 8 weeks. Type of series: functional. Set-up: scale not given: the % may be the effect or the level left. The essentials:
as §2

Series [13] can be described thus: Cytotoxicity against human Raji cells assessed as cell viability at 1000 molar ratio after 48 hrs. Type of series: cell-based. Particulars: read-out: Activity. The essentials:
as §3

For series [14], the system named is Mus musculus. Briefly: Inhibition of 4NQO-induced/glycerol-promoted carcinogenesis in mouse assessed number of pulmonary tumors per mouse at 1.27 mg/week administered twice weekly after 5 weeks of initiation for 22 weeks. Type of series: functional. The procedure, abridged: (§4)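 Female SPF ICR mice (6 weeks old), 15 per group. Initiation by single s.c. injection of 0.3 mg 4NQO in olive oil–cholesterol (20:1); promotion with 8% glycerol in drinking water ad libitum, test agent given at 0.0025% or 0.005%. Killed by cervical dislocation after 22-week promotion; pulmonary tumors counted per lobe under dissecting microscope. Student's t-test vs 4NQO + glycerol group.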

In series [15] the test system is Mus musculus. The series is described as follows: Inhibition of 4NQO-induced/glycerol-promoted carcinogenesis in mouse assessed number of mouse with pulmonary tumors at 1.27 mg/week administered twice weekly after 5 weeks of initiation for 22 weeks. Type of series: functional. Set-up: scale not given: the % may be the effect or the level left. The procedure, abridged: as §4

The test system of series [16] is Mus musculus. The series is described as follows: Inhibition of 4NQO-induced/glycerol-promoted carcinogenesis in mouse assessed number of mouse with pulmonary tumors at 2.54 mg/week administered twice weekly after 5 weeks of initiation for 22 weeks. Type of series: functional. Set-up: scale not given: the % may be the effect or the level left. The procedure, abridged:
as §4

In series [17] the test system is Mus musculus. The series is described as follows: Inhibition of 4NQO-induced/glycerol-promoted carcinogenesis in mouse assessed number of pulmonary tumors per mouse at 2.54 mg/week administered twice weekly after 5 weeks of initiation for 22 weeks. Type of series: functional. The essentials: as §4
For series [18], the system named is Mus musculus. Briefly: Toxicity in 4NQO-induced/glycerol-promoted carcinogenesis mouse model assessed change in body weight at 1.27 mg/week administered twice weekly after 5 weeks of initiation for 22 weeks. Type of series: organism-based. Particulars: in vivo. The procedure, abridged: (§5)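 Female ICR mice in the 4NQO (0.3 mg s.c.)-initiated, 8% glycerol drinking-water-promoted lung model, 15 per group, test agent at 0.0025% or 0.005%. Body weight recorded at end of the 22-week promotion period.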

Series [19] relates to Mus musculus. Briefly: Toxicity in 4NQO-induced/glycerol-promoted carcinogenesis mouse model assessed change in body weight at 2.54 mg/week administered twice weekly after 5 weeks of initiation for 22 weeks. The conditions noted are these: in vivo. Type of series: organism-based. The essentials: as §5

Where only a bound is given, the exact number is not on record here.

For `C[C@@H]1C(=O)O[C@H](C)[C@H]1C[C@@H](O)[C@](C)(O)[C@H]1CC[C@@]2(O)C3=CC(=O)[C@@H]4C[C@@H](O)[C@@H](O)C[C@]4(C)[C@H]3CC[C@]12C` [CYASTERONE], the EBV-EA induction remaining (% of TPA control) in the series with Raji [1] was 75.2%; in the series with Raji [4] it was 36.2%; in the series with Raji [9], 0%. In addition, the Activity with Mus musculus [2] is listed as 60%; with Mus musculus [7], 80%; with Mus musculus [10], 7; in the series with Mus musculus [11], 2.5; with Mus musculus [12], 43%. Further, the EBV-EA activation relative to TPA control in the series on Raji [3] came to 94.6%. Further, in series [5], the viability at 48 h, 100 molar ratio is above 80%. Also, in series [6], the viability at 48 h, 10 molar ratio was above 80%. Also, the viability at 48 h, 500 molar ratio in series [8] was above 80%. In series [13], the viability at 48 h, 1000 molar ratio came to 70%.

Regarding `CC(=O)O[C@@]1(C)C[C@@H](O)[C@]2(O)C=CO[C@@H](O[C@@H]3O[C@H](CO)[C@@H](O)[C@H](O)[C@H]3O)[C@@H]21`, the EBV-EA induction remaining (% of TPA control) with Raji [1] amounted to 62.6%; in the series with Raji [4], 19.9%; with Raji [9], 0%. Further, the Activity in the series on Mus musculus [2] is on record as 20%; in the series on Mus musculus [14], 1.1; in the series with Mus musculus [15], 53.3%; in the series on Mus musculus [16], 46.6%; in the series with Mus musculus [17] it was 0.9; in the series on Mus musculus [18] it was “Non-toxic”. Further, the Activity was 80% in the series with Mus musculus [7]; 6 in the series on Mus musculus [10]; 2 in the series with Mus musculus [11]; 10% in the series on Mus musculus [12]; “Non-toxic” in the series with Mus musculus [19]. The EBV-EA activation relative to TPA control in the series on Raji [3] came out at 89.5%. The viability at 48 h, 100 molar ratio in series [5] is above 80%. For the same molecule, in [6], the viability at 48 h, 10 molar ratio was above 80%. Besides, the viability at 48 h, 500 molar ratio in series [8] was above 80%.

The values above are taken from ChEMBL document CHEMBL1144067, “Cancer chemopreventive agents (antitumor-promoters) from Ajuga decumbens” (J Nat Prod, 1999).
